Screens as filed in PubChem BioAssay.
Rows were chosen to be rich in hits. Some 29% of all compounds tested hit in one or more screens of this group.
Ecoli WT expand = E. coli BW25113 growth inhibition, expanded screen; growth inhibition, % at 100 µM; OD600 absorbance; actives 0.15% (n = 98,000);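 active = growth inhibition above about 50% at one test dose, limit read from the data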;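 also: growth measured after 20 h incubation at 37 °C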
CYP2C19 inhib = inhibitors of human CYP2C19 | P33261 | CYP2C19 Supersomes, luciferin-H EGE luminescence, 30 min | inhibition, % at 5 µM | actives 21% (n = 96,000) | AID 778;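 active = CYP2C19 inhibition above a set limit at 5 µM in the primary screen, cut at about 50% in these data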;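 also: plate controls were negative control wells for no effect and 2.5 mM tranylcypromine positive control for full effect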
Target sequence (P33261 whole entry, looked up): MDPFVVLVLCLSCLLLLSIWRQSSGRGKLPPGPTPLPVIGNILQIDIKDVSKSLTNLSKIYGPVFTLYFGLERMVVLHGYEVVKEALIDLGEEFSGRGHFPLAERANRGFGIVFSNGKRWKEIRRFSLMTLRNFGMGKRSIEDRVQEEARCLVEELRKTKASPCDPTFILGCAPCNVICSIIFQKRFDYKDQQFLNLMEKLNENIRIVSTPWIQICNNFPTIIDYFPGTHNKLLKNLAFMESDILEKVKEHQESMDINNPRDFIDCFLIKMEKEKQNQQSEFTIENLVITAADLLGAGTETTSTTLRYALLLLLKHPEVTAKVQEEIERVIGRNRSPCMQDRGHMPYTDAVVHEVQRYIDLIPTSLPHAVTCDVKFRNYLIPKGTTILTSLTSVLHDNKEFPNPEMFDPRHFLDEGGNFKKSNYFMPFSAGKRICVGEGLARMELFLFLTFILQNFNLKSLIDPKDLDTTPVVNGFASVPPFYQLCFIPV
Ecoli tolC = E. coli tolC mutant growth inhibition. E. coli BW25113 tolC mutant growth, OD615. growth inhibition, % at 10 µM (by protocol). actives 2.2% (n = 65,000). AID 573;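 active = growth inhibition at or above a cutoff equal to the mean over every tested compound plus 3 SD, cut at about 60% in these data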;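 also: growth measured after 20 h incubation at 37 °C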
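Test system: E. coli BW25113 ΔtolC::kan bacteria | Medium: Kanamycin-containing LB broth (50 µg/mL) | Dosing: One dose of 10 µM final | Times: 20 h incubation with compound, 37 °C | Detection: Optical density read at 615 nm | Read-out basis: Percent growth inhibition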
CYP2C9 inhib = blocks human cytochrome P450 2C9. inhibition, % at 5 µM. CYP2C9 Supersomes, luciferin-H conversion, luminescence. AID 777. P11712. actives 20% (n = 96,000);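 active = blocking of liver enzyme CYP2C9 beyond about 50% at 5 µM, limit read from the data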
CYP2C9 act = activators of human CYP2C9. recombinant CYP2C9, luciferin-H conversion, luminescence; active compounds read high; factor 1 = untreated enzyme, 0 = blocked. activation factor at 5 µM. actives 1.4% (n = 96,000);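 active = activation factor of 2 or more for CYP2C9 at a 5 µM dose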;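 also: 0 = sulfaphenazole-blocked wells and 1 = vehicle-only wells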
CYP2C19 activ = cytochrome P450 2C19 (human) activation | P33261 | recombinant CYP2C19, luciferin-H EGE luminescence; active compounds read high; 0 = fully inhibited enzyme, 1 = untreated enzyme | activation factor at 5 µM | 96,000 tested, under 10 active | AID 1025;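 active = activation factor of at least 2 at 5 µM in the primary screen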;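 also: 0 = wells with 2.5 mM tranylcypromine and 1 = vehicle-only wells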
Starred values were filed as active, the others as inactive; x = not tested or not shown.

SMILES	Ecoli WT expand	CYP2C19 inhib	Ecoli tolC	CYP2C9 inhib	CYP2C9 act	CYP2C19 activ
CC(C)N(Cc1nc(-c2ccccc2)no1)S(=O)(=O)c1ccccc1	-8.0	58.4*	34.9	67.5*	0.3	0.4
COc1ccc(N2C(C(C)=O)=NN(c3ccccc3)C2c2cccs2)cc1 (stereo not given)	-19.0	43.3	x	56.0*	0.4	0.6
CC1CCN(S(=O)(=O)c2ccc(NC(=O)Cn3nnc(-c4ccccc4F)n3)cc2)CC1	-7.0	38.7	12.6	80.4*	0.2	0.6
O=C(CSc1nc(Nc2ccccc2)nc(N2CCOCC2)n1)N1CCCC1	-6.0	3.5	14.8	24.7	0.8	1
Cc1cc(-n2c(C)cc(C(=O)CN3C(=O)NC4(CCCCC4)C3=O)c2C)no1	-4.0	49.7	-3.3	6.5	0.9	0.5
COc1ccc(NCc2nnc(SCC(=O)N3CCCc4ccccc43)o2)cc1	0.0	39.9	-10.7	59.9*	0.4	0.6
Cc1[nH]c2ccccc2c1-c1nc2ccccc2[nH]1	6.0	39.2	11.2	67.6*	0.3	0.6
CC(=O)N(CN1C(=O)c2ccccc2C1=O)c1ccccc1	4.0	59.3*	4.7	28.8	0.7	0.4
Cc1ccc(NC(=O)CS(=O)Cc2nc(-c3ccc(C)cc3)oc2C)cc1 (stereo not given)	-14.0	36.3	x	60.2*	0.4	0.6
COc1ccc(/C=N/Nc2nc(Nc3ccccc3)nc(N3CCCCC3)n2)cc1OC	-7.0	71.0*	x	19.4	0.8	0.3
O=C(NCC(F)(F)F)Nc1cccnc1	4.0	x	-6.7	x	x	x
COc1ccc(OC)c(N(CC(=O)N2CCN(c3cc(Cl)ccc3C)CC2)S(C)(=O)=O)c1	-12.0	19.3	13.0	-20.4	1.2	0.8
CC(CN(C(N)=O)c1ccccc1O)C(=O)O (stereo not given)	-1.0	-17.8	x	-38.1	1.4	1.2
N#CCCN1CCN(C(=S)c2ccc(-c3ccc(Cl)c(Cl)c3)o2)CC1	-33.0	47.2	55.1	61.3*	0.4	0.5
Cc1ccccc1OCC(=O)Nc1sc(C(=O)Nc2cccc(C)c2C)c(C)c1C#N	4.0	12.4	x	27.3	0.7	0.9
CCCN(CCC)CCNC(=O)C(NS(=O)(=O)c1ccc2c(c1)CCC(=O)N2)c1ccccc1 (stereo not given)	6.0	-3.0	-10.3	1.0	1	1
COc1cccc(CNCCNC(=O)c2nonc2N)c1	-2.0	6.6	x	-7.9	1.1	0.9
S=C(Nc1ccc(Cl)cc1Cl)Nc1ccccc1Oc1ccccc1	-3.0	-14.1	x	-11.4	1.1	1.1
O=C(COc1ccccc1)N1CCN(S(=O)(=O)c2cccs2)CC1	3.0	64.2*	-5.1	30.4	0.7	0.4
COc1ccc(C2NC(c3ccc(OC)c(OC)c3OC)C(C)C(=O)C2C)c(OC)c1OC (stereo not given)	-6.0	x	3.7	x	x	x
O=C(NN1c2ccccc2CCc2ccccc21)c1ccccc1Br	-18.0	26.4	x	20.0	0.8	0.7
O=C(Oc1cc(-c2ccccc2)no1)c1ccc(Cl)cc1	-20.0	-8.8	x	4.7	1	1.1
CCOc1ccc(NC(=O)CN2CCN(CC(=O)Nc3ccc(C(=O)OC)cc3)CC2)cc1	-9.0	-1.0	-4.7	7.1	0.9	1
O=C(NCCCn1ccnc1)Nc1cccc(Cl)c1	14.0	95.8*	-11.1	100.0*	0	0
Cc1ccc(C2(C(F)(F)F)NC(=O)N3CCCN=C3S2)cc1 (stereo not given)	0.0	76.2*	6.0	16.3	0.8	0.2
SMILES	Ecoli WT expand	CYP2C19 inhib	Ecoli tolC	CYP2C9 inhib	CYP2C9 act	CYP2C19 activ
N#Cc1nc(COc2ccccc2F)oc1NCCCn1ccnc1	5.0	96.6*	4.6	89.6*	0.1	0
COc1ccc(S(=O)(=O)N(C)CC(=O)Nc2ccccc2SC)cc1Cl	-10.0	31.4	5.7	-188.0	2.9*	0.7
CC(C)(C)NC(=O)CSc1nnc(-c2ccncc2)n1Cc1ccccc1	-2.0	80.3*	-25.4	50.0*	0.5	0.2
Cc1cccc2cc(CN(Cc3ccco3)C(=O)NC3CCCCC3)c(=O)[nH]c12	-7.0	69.7*	64.1*	74.0*	0.3	0.3
COc1ccc(C(=O)Nn2c(SCC(=O)c3ccccc3)nc3ccccc3c2=O)cc1	-2.0	-2.7	x	36.8	0.6	1
Cc1cc2oc3c(c(=O)c2cc1C)C(c1cccc(Br)c1)N(Cc1ccco1)C3=O (stereo not given)	-9.0	98.2*	21.4	95.4*	0	0
